Results: ChEMBL document CHEMBL1147842, “Novel 1,4-benzodiazepine derivatives with antiproliferative properties on tumor cell lines” (Bioorg Med Chem Lett, 2007)
pIC50: −log10 of the molar value. Active and inactive are the calls of the source. The calls are words filed in the database; no cut-off is given here.

Legend:
Assay type in all cases: functional, cell-based
[1] = (§1) Antiproliferative activity against v-Src transformed mouse NIH 3T3 fibroblast after 72 hrs; conditions: NIH3T3, 72 h
How it was run: (§2)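 NIH 3T3/v-Src fibroblasts seeded at 10⁵/well, left overnight at 37°C in 5% CO₂. Compound exposure 0–150 μM for 72 h. Cells then washed in PBS, trypsinised and counted in a particle counter. Means of at least two independent experiments run in duplicate. IC₅₀ taken from a sigmoidal dose-response fit.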

[2] = system: A2058; assay: Cytotoxicity against human A2058 cells after 72 hrs by WST-1 colorimetric test; conditions: for pIC50: A2058, 72 h
How it was run: (§3)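 WST-1 colorimetric readout, based on cleavage by mitochondrial dehydrogenases. A2058 (4000 cells/well) or HeLa (3000 cells/well) left overnight at 37°C in 5% CO₂, then exposed to compounds at 0–150 μM for 72 h. WST-1 added for 2 h, absorbance at 450 nm read against a background control. Means of at least two independent experiments in triplicate.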

[3] = system: HeLa; assay: Cytotoxicity against human HeLa cells after 72 hrs by WST-1 colorimetric test; how it was run: as §3
[4] = system: NIH3T3; assay: Antiproliferative activity against v-Src transformed mouse NIH 3T3 fibroblast at 150 uM after 72 hrs; how it was run: as §2
[5] = system: NIH3T3; assay: as §1; how it was run: as §2

| SMILES | pIC50 [1] | pIC50 [2] | pIC50 [3] | Activity [4] | Activity [2] | Activity [3] | Activity [5] |
| --- | --- | --- | --- | --- | --- | --- | --- |
| C[C@@H]1N=C(c2ccccc2)c2ccccc2N(Cc2ccc(OP(=O)(O)O)cc2)C1=O | 4.44 | 4.54 | 4.67 |  |  |  |  |
| C[C@@H]1N=C(c2ccccc2)c2ccccc2N(Cc2ccc(OP(=O)(O)OCc3ccccc3)cc2)C1=O | 4.31 | 4.21 | 4.39 |  |  |  |  |
| NCCCC[C@@H]1N=C(c2ccccc2)c2ccccc2N(Cc2ccc(OP(=O)(O)O)cc2)C1=O | ≤ 4.10 | 4.47 | ≤ 4.10 |  |  |  |  |
| C[C@@H]1N=C(c2ccccc2)c2ccccc2NC1=O |  |  |  | inactive | inactive | inactive |  |
| C[C@@H]1N=C(c2ccccc2)c2ccccc2N(Cc2ccc(CP(=O)(O)O)cc2)C1=O |  |  |  |  | inactive | inactive | inactive |
| CN1C(=O)CN=C(c2ccc(Cl)cc2)c2cc(Cl)ccc21 [RO-54864] | 4.50 | ≤ 4.00 | ≤ 4.00 |  |  |  |  |
| C[C@@H]1N=C(c2ccccc2)c2ccccc2N(Cc2ccc(O)cc2)C1=O | 4.41 | 4.57 | 4.53 |  |  |  |  |
| NCCCC[C@@H]1N=C(c2ccccc2)c2ccccc2N(Cc2ccc(CP(=O)(O)O)cc2)C1=O |  |  |  |  | inactive | inactive | inactive |
